Screening results from PubChem.
A selection: hits, their analogues and other compounds. The true share with any hit is near 3.7%.
Kir21 block = inhibitors of mouse Kir2.1 inward-rectifier potassium channel; Inward rectifier potassium channel 2 (Mus musculus), P35561; HEK293-Kir2.1, FluxOR thallium flux fluorescence; active compounds read low; B-score at 10 µM; hit rate 0.85% among 310,000; AID 1672, 2009;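 active = fluorescence ratio B-score at or below minus 3 SD of library scores, with starting-brightness B-score within 2 SD, cut at about -4.2 in these data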;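 note: channel flux triggered by added potassium and thallium sulfate stimulus; B-score of peak minus minimum fluorescence over baseline after thallium stimulus; more negative B-score means stronger Kir2.1 block with less thallium influx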
KCNQ1 block = inhibitors of human KCNQ1 channel, primary screen, cell-based, thallium flux, high-throughput; CHO-K1 KCNQ1, FluxOR thallium flux fluorescence; active compounds read high; Potassium voltage-gated channel subfamily KQT member 1 (Homo sapiens), P51787; hit rate 1.3% among 310,000; B-score at 10 µM; AID 2642, 2010;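 active = compounds whose thallium flux B-score, printed positive for inhibition, exceeds three library SD while starting fluorescence stays within three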;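 note: channel opened by potassium depolarization with thallium stimulus after 20 min compound exposure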
Target sequence (P51787 whole entry, looked up): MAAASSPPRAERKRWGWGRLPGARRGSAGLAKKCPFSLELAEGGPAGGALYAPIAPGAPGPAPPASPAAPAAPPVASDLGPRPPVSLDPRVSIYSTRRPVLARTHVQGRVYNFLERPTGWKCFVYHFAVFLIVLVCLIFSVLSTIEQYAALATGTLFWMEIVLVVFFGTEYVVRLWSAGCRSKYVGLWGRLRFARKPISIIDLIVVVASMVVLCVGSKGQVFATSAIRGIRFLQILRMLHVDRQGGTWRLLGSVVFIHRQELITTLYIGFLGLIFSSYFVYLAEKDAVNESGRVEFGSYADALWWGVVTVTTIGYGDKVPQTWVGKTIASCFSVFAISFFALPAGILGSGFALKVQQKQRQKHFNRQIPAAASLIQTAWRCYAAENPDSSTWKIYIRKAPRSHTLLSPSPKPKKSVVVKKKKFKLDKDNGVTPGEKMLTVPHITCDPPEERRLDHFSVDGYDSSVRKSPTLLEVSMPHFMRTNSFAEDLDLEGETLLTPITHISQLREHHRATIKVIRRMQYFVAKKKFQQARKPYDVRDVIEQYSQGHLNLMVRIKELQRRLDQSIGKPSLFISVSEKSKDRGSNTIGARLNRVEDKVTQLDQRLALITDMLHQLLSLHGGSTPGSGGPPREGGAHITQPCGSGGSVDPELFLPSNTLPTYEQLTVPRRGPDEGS
KCNQ1 act = potentiators or activators of KCNQ1 channel, primary screen, cell-based, thallium flux, high-throughput; CHO-K1 KCNQ1, thallium flux FluxOR fluorescence; active compounds read high; Potassium voltage-gated channel subfamily KQT member 1 (Homo sapiens), P51787; AID 2648, 2010; hit rate 0.35% among 310,000; B-score at 10 µM;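 active = fluorescence ratio B-score, a plate-corrected score, at least three library SD, with initial intensity B-score within 5 SD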
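Assay system: stable KCNQ1 CHO-K1 line; medium: assay buffer, equal DMSO in all wells; timing: 90 min dye loading and 20 min compound exposure, both at room temperature; technique: kinetic FluxOR thallium fluorescence, 10-s 1-Hz baseline, 110-s post-stimulus read; read-out basis: B score of baseline-normalized fluorescence ratio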
hERG rescue = hERG rescue from dofetilide block, primary screen, cell-based, CHO-hERG, FluxOR thallium flux, dofetilide IC70 | Voltage-gated inwardly rectifying potassium channel KCNH2 (Homo sapiens), Q12809 | hit rate 0.51% among 310,000 | activation (rescue from dofetilide block), less the hit threshold, % at 10 µM | dofetilide IC70 present;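 active = activation above the mean of controls blocked by dofetilide plus 5 SD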;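 note: thallium influx through hERG after potassium depolarization seen as dye fluorescence rise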
KCNK3 inh = human KCNK3 channel inhibitors, primary screen, CHO cells, FluxOR thallium flux, B-score. Potassium channel subfamily K member 3 (Homo sapiens), O14649. AID 602410, 2012. FluxOR fluorescence; active compounds read low. hit rate 0.84% among 340,000. B-score at 10 µM;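 active = B-score under library mean minus 4 SD, starting fluorescence ratio at most library mean plus 5 SD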;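 note: more negative B-score means stronger inhibition of thallium flux through KCNK3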
KCNK9 inh = KCNK9 potassium channel inhibitors, primary screen, HEK293 cells, thallium flux; AID 488922, 2010; Potassium channel subfamily K member 9 (Homo sapiens), Q9NPC2; FluxOR thallium flux fluorescence; active compounds read low; B-score at 10 µM; hit rate 1.2% among 310,000;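 active = ratio B-score over 3 SD below the library mean, with starting fluorescence within 5 SD of its mean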;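 note: negative B-score means less thallium flux so channel inhibition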
KCNK9 inh conf = KCNK9 potassium channel inhibitors, confirmation, HEK293 cells, thallium flux, duplicate; inhibition, % at 10 µM; AID 492992, 2010; FluxOR thallium flux fluorescence; shares compounds with KCNK9 inh; hit rate 43% among 4,900;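 active = thallium signal inhibited by more than 5 SD of the compound-free buffer control wells, on both duplicate plates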
Kir2-1 spec = mouse Kir2.1 channel inhibition, confirmation, selectivity assay for KCNK9 modulator project, cell-based, HEK293, thallium flux; shares compounds with KCNK9 inh; Kir2.1 cells, FluxOR thallium flux fluorescence; inhibition, % at 10 µM; hit rate 4% among 4,900;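 active = thallium signal drop more than 5 SD beyond the mean of the no-compound control wells, seen in both duplicate plates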;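 note: signal is fluorescence rise after thallium addition divided by baseline fluorescence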
HEK293 Tl ctr = thallium flux in non-induced HEK293 cells, confirmation, counter-screen for KCNK9 inhibitor project, cell-based, second counter screen, non-induced KCNK9-HEK293. AID 492997, 2010. hit rate 40% among 4,900. shares compounds with KCNK9 inh. inhibition, % at 10 µM. FluxOR thallium flux;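 active = thallium signal drop beyond 5 SD of the untreated control mean, on both duplicate plates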
KCNK3 inh conf = retest of human KCNK3 channel inhibitors, confirmation, CHO cells, FluxOR thallium flux, triplicate | AID 651638, 2012 | shares compounds with KCNK3 inh | ratio percent of control, % at 10 µM | hit rate 99% among 2,400 | FluxOR fluorescence; 0% buffer, 100% carvedilol maximal block;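 active = ratio percent of control, averaged over triplicates, above buffer control mean plus 5 SD, cut at about 64% in these data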;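 note: ratio is the fluorescence rise from min to max over baseline after thallium stimulus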
KCNK3 noninduced = thallium flux inhibition in non-induced cells, primary screen, counter-screen for KCNK3 inhibitor project, cell-based, non-induced KCNK3 line, FluxOR thallium, triplicate. shares compounds with KCNK3 inh. non-induced KCNK3 parental cells; active compounds read low. thallium flux ratio (lower = more inhibition) at 10 µM. hit rate 40% among 2,400;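 active = thallium flux ratio, averaged over three wells, more than 5 SD below the buffer control mean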;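 note: host cells are CHO cells without KCNK3 induction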
Of the large screens only hits and unclear results are named; the others gave an inactive call (follow-up assays come after a bar, where shown).

CC(C)(C)OC(=O)NCCCCCc1nnc(SCc2ccccc2F)o1	none | KCNK9 inh conf inactive | Kir2-1 spec inactive | HEK293 Tl ctr inactive
OCC1(Cc2cccc(C(F)(F)F)c2)CCN(Cc2cc(F)cc(F)c2)CC1	none | KCNK9 inh conf inactive | Kir2-1 spec inactive | HEK293 Tl ctr inactive
Cc1cccc(N(Cc2ccccc2)C(=O)c2cccc(S(=O)(=O)N3CC(C)OC(C)C3)c2)c1 (stereo not drawn)	none
COc1ccccc1N1CCN(CC(O)COCCOc2ccc(Br)cc2)CC1 (stereo not drawn)	none
COc1ccc(-c2cc(C(=O)OCC(=O)N3CCOCC3)c3ccccc3n2)cc1	none (no result: Kir21 block, KCNQ1 block, KCNQ1 act, hERG rescue, KCNK9 inh)
COc1ccc2[nH]c(C)c(CCN(Cc3cccs3)C(=S)Nc3ccccc3)c2c1	KCNK3 inh -13, KCNK9 inh -11 | KCNK9 inh conf 38% | Kir2-1 spec inactive | HEK293 Tl ctr 34% | KCNK3 inh conf 130 | KCNK3 noninduced 0.13
CCC(C(=O)Nc1ccc(C(=O)O)cc1NC(=O)C(CC)c1ccccc1)c1ccccc1 (stereo not drawn)	none
CC(C)N(Cc1nc(-c2ccc(Cl)cc2)no1)C(=O)CCC1CCCC1	KCNK3 inh -11, KCNK9 inh -14 | KCNK9 inh conf 66% | Kir2-1 spec inactive | HEK293 Tl ctr 42% | KCNK3 inh conf 118 | KCNK3 noninduced inactive
CCc1c(C)nc2cc(-c3cc(OC)cc(OC)c3)nn2c1N1CCCC1	KCNK3 inh -9.8, KCNK9 inh -11 | KCNK9 inh conf 58% | Kir2-1 spec inactive | HEK293 Tl ctr 26% | KCNK3 inh conf 100 | KCNK3 noninduced inactive
C#CCOc1nc(Nc2cccc([N+](=O)[O-])c2)nc(OCC#C)n1	KCNK3 inh -11, KCNK9 inh -18 | KCNK9 inh conf 51% | Kir2-1 spec inactive | HEK293 Tl ctr inactive | KCNK3 inh conf 107 | KCNK3 noninduced inactive
O=C(c1ccc(Cl)cc1)c1ccc(Oc2cc(NN3CCCCC3)c([N+](=O)[O-])cc2[N+](=O)[O-])cc1	none
COc1ccc2[nH]c3c(c2c1)CCN1C(=O)C(CC(=O)NCc2cccc(C(F)(F)F)c2)C[C@H](C(=O)N2CCCCC2)[C@@]31CCc1ccccc1 (stereo partly drawn)	none (no result: Kir21 block, KCNQ1 block, KCNQ1 act, hERG rescue, KCNK9 inh)
COc1ccc(C2CC(c3ccc4ccccc4c3)=NN2C(=O)CNC2CCCCC2)cc1 (stereo not drawn)	KCNK3 inh -11, KCNK9 inh -8.9 | KCNK9 inh conf 44% | Kir2-1 spec inactive | HEK293 Tl ctr 30% | KCNK3 inh conf 133 | KCNK3 noninduced inactive
O=C(OCC(=O)N(CCc1ccccc1)Cc1ccccc1)c1ccccc1O	KCNQ1 block 8, KCNK3 inh -12, KCNK9 inh -18 | KCNK9 inh conf 74% | Kir2-1 spec inactive | HEK293 Tl ctr 39% | KCNK3 inh conf 118 | KCNK3 noninduced inactive
S=C(NC1CCCCC1)N(CCc1nc2ccccc2[nH]1)C1CCCC1	KCNK3 inh -10 | KCNK9 inh conf inactive | Kir2-1 spec inactive | HEK293 Tl ctr inactive | KCNK3 inh conf 118 | KCNK3 noninduced 0.13
COc1cc2c(cc1OC)CN(C(=O)COc1ccccc1[N+](=O)[O-])CC2	none
COc1ccc(C(=O)/C=C/c2ccc(OC)c(COc3ccc(F)cc3)c2)cc1	KCNK3 inh -10, KCNK9 inh -13 | KCNK9 inh conf 66% | Kir2-1 spec inactive | HEK293 Tl ctr 33% | KCNK3 inh conf 129 | KCNK3 noninduced 0.15
COc1ccc(OC)c(NC(=O)CN(Cc2ccc(F)cc2)C2CCCCC2)c1	KCNK3 inh -8.8, KCNK9 inh -14 | KCNK9 inh conf 69% | Kir2-1 spec inactive | HEK293 Tl ctr 48% | KCNK3 inh conf 56 | KCNK3 noninduced 0.12
O=C(CSCC(=O)N1CCCc2ccccc21)Nc1nc(-c2ccccc2)cs1	KCNK3 inh -12, KCNK9 inh -17 | KCNK9 inh conf 23% | Kir2-1 spec inactive | HEK293 Tl ctr inactive | KCNK3 inh conf 119 | KCNK3 noninduced 0.14
CCCCC(CC)C(=O)Oc1ccc(O)c(C(C)(C)C)c1 (stereo not drawn)	KCNK3 inh -12, KCNK9 inh -16 | KCNK9 inh conf 74% | Kir2-1 spec inactive | HEK293 Tl ctr 31% | KCNK3 inh conf 79 | KCNK3 noninduced inactive
O=C(CN1CCN(S(=O)(=O)c2ccccc2F)CC1)NC1CCCC1	none
CCn1nc(C(=O)Nc2ccccc2C)c(Cl)c1Cl	none
O=C(c1ccco1)N1c2ccccc2Sc2ccccc21	KCNK3 inh -9.2, KCNK9 inh -9.4 | KCNK9 inh conf 31% | Kir2-1 spec inactive | HEK293 Tl ctr 30% | KCNK3 inh conf 116 | KCNK3 noninduced inactive
COc1ccc(NC2CCCN(C(=O)c3ccc(CSC)o3)C2)cc1OC (stereo not drawn)	none
O=C(O)C1CCCCN1C(=O)c1cc2c(s1)CCCCC2 (stereo not drawn)	none (no result: Kir21 block, KCNQ1 block, KCNQ1 act, hERG rescue, KCNK9 inh)
N#C/C(=C/c1ccc(N2CCCCC2)o1)c1cccc(F)c1	KCNK3 inh -14, KCNK9 inh -10 | KCNK9 inh conf 78% | Kir2-1 spec inactive | HEK293 Tl ctr 72% | KCNK3 inh conf 170 | KCNK3 noninduced 0.079
CCCn1c(=O)c(C(=O)Nc2ccccc2C(=O)OCC)c(O)c2ccccc21	KCNK3 inh -8.9, KCNK9 inh -9.2 | KCNK9 inh conf 54% | Kir2-1 spec inactive | HEK293 Tl ctr 38% | KCNK3 inh conf 92 | KCNK3 noninduced inactive
O=C(NCCc1ccccc1)c1ccc(NC(=O)C2CCC2)cc1	none (no result: Kir21 block, KCNQ1 block, KCNQ1 act, hERG rescue, KCNK9 inh)
Cn1c(=O)c2c(SCc3ccccn3)nc(CC(C)(C)C)nc2n(C)c1=O	none | KCNK9 inh conf inactive | Kir2-1 spec inactive | HEK293 Tl ctr inactive
COc1ccc(CN(C)C(=O)c2oc3ccccc3c2CSC)cc1F	KCNK3 inh -11, KCNK9 inh -12 | KCNK9 inh conf 67% | Kir2-1 spec inactive | HEK293 Tl ctr 30% | KCNK3 inh conf 104 | KCNK3 noninduced inactive
